Activity calls are given as the source filed them. No cut-off for these calls is given here.

The first assay concerns the target T1, Beta-adrenergic receptor kinase 1 (Homo sapiens) (UniProt P25098).
T1 sequence (whole entry): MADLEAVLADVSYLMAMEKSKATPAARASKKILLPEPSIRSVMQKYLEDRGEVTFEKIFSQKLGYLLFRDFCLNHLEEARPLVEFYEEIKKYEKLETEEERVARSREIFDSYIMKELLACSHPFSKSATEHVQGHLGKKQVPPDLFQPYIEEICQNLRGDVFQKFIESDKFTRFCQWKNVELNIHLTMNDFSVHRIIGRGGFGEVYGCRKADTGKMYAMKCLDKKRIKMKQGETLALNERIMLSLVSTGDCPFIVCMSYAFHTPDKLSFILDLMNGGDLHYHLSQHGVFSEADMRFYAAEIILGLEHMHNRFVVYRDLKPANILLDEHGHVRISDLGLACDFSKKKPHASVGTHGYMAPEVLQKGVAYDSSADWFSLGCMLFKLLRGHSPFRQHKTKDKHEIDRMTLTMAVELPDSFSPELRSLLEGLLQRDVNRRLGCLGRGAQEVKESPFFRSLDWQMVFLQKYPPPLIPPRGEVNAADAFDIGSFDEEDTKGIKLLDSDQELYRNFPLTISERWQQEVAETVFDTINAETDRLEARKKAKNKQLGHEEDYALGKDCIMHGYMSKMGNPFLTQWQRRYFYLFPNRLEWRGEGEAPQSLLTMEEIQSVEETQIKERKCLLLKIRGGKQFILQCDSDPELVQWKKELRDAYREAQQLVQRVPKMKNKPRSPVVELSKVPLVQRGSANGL
The experiment in a line: Inhibition of Beta-adrenergic receptor kinase 1 at 1 mM (Inactive). In outline:
(§1)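 Radiometric assay of βARK1 phosphorylating the intracellular C-terminal domain of human β2-adrenergic receptor (6.7 μM) with 10 mM [γ-32P]ATP (18.5 kBq). Stopped on ice water, then gel electrophoresis and imaging-plate readout of radioactivity. Inhibition % taken against control and background.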
For the molecule `COc1ccc(/C=N/c2ccc(O)cc2)cc1`, the inhibition result is “inactive”.

In the case of `Cc1csc(-c2nc(-c3ccc(Cl)cc3)no2)c1Cl`, the inhibition entry is “inactive”. `Clc1ccc(-c2csc(Nc3ccccc3)n2)cc1`: the inhibition result was “inactive”.

`O=[N+]([O-])c1ccccc1/N=C/c1ccc2c(c1)OCO2`: the inhibition result was “inactive”. `C/C(CCS(=O)(=O)c1ccccc1)=N\OC/C=C/Cl`: the inhibition entry is “inactive”.

As to `O=C(Nc1ccc(F)c([N+](=O)[O-])c1)Nc1cccc2c(O)cccc12`, the inhibition result was “inactive”. On to `CC(C)Sc1nc2sccn2c1/C=N/OCc1c(Cl)cccc1Cl`, for which the inhibition result was “inactive”.

For `CCCCCCCCCCCCCCCCN(C)c1ccc(S(C)(=O)=O)cc1N`, the inhibition result is “inactive”.

The next assay deals with T2, Beta-adrenergic receptor kinase 1 (Homo sapiens, UniProt P25098).
T2 sequence (P25098 whole entry): T1 sequence (whole entry)
The experiment in a line: Inhibition of Beta-adrenergic receptor kinase 1. An outline of the steps:
as §1
For `COC(=O)c1ccc(/C=C/c2ccc([N+](=O)[O-])o2)o1`, it took 126 µM to reach half-maximal inhibition (IC50). Same read-out and setting: the result for `CCC(=O)n1nc2c(c1C(C)(C)C)C(=O)c1ccccc1-2` reads 563 µM.

Another assay concerns the target cAMP-dependent protein kinase (PKA) (Homo sapiens) (UniProt P22694+P17612+P22612). Nature of the assay: Inhibition of Protein kinase A (PKA) at 1 mM. In kind it is functional. In outline:
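Colorimetric kit assay of PKA (final 87 units/μL) with dye-linked kemptide substrate (LRRASLG). Incubated 30 min at 30 °C. Phosphorylated substrate captured on affinity membrane, eluted, read at OD 570 nm. PKI5-24 was the positive control.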
Take `COC(=O)c1ccc(/C=C/c2ccc([N+](=O)[O-])o2)o1`: the inhibition was determined as 1.8%.

`CCC(=O)n1nc2c(c1C(C)(C)C)C(=O)c1ccccc1-2`: the inhibition was -2.2%.

In a further assay the target is T1, Beta-adrenergic receptor kinase 1 (Homo sapiens). Nature of the assay: Inhibition of Beta-adrenergic receptor kinase 1 at 1 mM. An outline of the steps: as §1
In the case of `O=C1C(O)=C(O)O[C@@H]1C1COC2(CCCCC2)O1` (stereo not given in full), the inhibition was found to be 0%. Consider `CCOC(=O)c1cnc2c(C(F)(F)F)cccc2c1O`, for which the inhibition turned out to be 20.1%. On the same count and under the same terms, the result for `O=C1C(O)=C(O)O[C@H]1C1COC2(CCCCC2)O1` (stereo not given in full) reads 20.4%; that for `Oc1nnc(Cc2ccc(-c3ccccc3Cl)o2)c2ccccc12`, 67.3%; that for `COC(=O)c1ccc(/C=C/c2ccc([N+](=O)[O-])o2)o1`, 88.4%. As for `COC(=O)c1sccc1Oc1ccc(C(F)(F)F)cc1NC=C(C#N)C#N`, the inhibition came out at 28.8%. `CC(C)COC(=O)CSc1nc2c(c(=O)[nH]c(=O)n2C)n1C`: the inhibition was found to be 0%. `CC(=O)CC(=O)Nc1cc(C(C)(C)C)sc1C(N)=O`: the inhibition worked out at 37.3%.

For `CCC(=O)n1nc2c(c1C(C)(C)C)C(=O)c1ccccc1-2`, the inhibition turned out to be 52.7%. Regarding `Cc1ccc(Cl)cc1NCN1C(=O)CNC1=S`, the inhibition turned out to be 26.5%. Turning to `Nc1nc(O)c2ncn([C@H]3O[C@@H]4COP(=O)(O)O[C@H]4[C@H]3O)c2n1`, the inhibition was 24.2%. Turning to `NC(=O)c1ncn([C@@H]2O[C@@H](CO)[C@H](O)[C@@H]2O)n1`, the inhibition was found to be 0%. `O=C(NCc1ccco1)c1ccc([N+](=O)[O-])o1`: the inhibition was 37.7%.

What is called inhibition is the change of the read-out against control, counted positive when it falls. One may read the IC50 as the point on the concentration scale where inhibition reaches its midpoint. Read a low IC50 as greater potency.

The values above are taken from ChEMBL document CHEMBL1135415, “Rational design and evaluation of new lead compound structures for selective betaARK1 inhibitors” (J Med Chem, 2002).
